Laboratory results: ChEMBL document CHEMBL3526015, “Metabolism of the c-Fos/activator protein-1 inhibitor T-5224 by multiple human UDP-glucuronosyltransferase isoforms” (Drug Metab Dispos, 2011)
Blank lines part the entries; values can stand above or below the molecule they belong to.

What was measured:
[1] = biological target: T1, UDP-glucuronosyltransferase 1A1 (Homo sapiens, UniProt P22309); test: Drug level assessed as human UGT1A1-mediated compound formation from 5 to 50 uM T-5224 after 60 mins in presence of UDP-glucuronic acid by HPLC method; format: ADME; conditions: recombinant enzyme, 1 h
T1 sequence (P22309 whole entry): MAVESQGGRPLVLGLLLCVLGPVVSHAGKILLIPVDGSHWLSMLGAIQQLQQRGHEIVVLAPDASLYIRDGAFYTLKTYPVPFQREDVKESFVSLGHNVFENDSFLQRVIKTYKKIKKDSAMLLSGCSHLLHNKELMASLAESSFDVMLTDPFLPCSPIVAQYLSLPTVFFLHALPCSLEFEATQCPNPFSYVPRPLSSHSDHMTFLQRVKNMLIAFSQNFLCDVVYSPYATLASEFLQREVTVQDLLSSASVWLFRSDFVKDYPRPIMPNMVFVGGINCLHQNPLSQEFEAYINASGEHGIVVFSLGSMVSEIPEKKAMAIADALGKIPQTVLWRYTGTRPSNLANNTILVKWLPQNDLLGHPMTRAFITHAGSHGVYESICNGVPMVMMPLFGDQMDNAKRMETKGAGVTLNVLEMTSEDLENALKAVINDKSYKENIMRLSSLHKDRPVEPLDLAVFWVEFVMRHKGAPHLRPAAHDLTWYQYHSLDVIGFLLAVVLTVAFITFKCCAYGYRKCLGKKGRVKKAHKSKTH
Outline: (§1)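 Recombinant human UGT microsomes from baculovirus-infected insect cells, 0.1 mg protein/mL, in 50 mM Tris-HCl pH 7.5, 8 mM MgCl2, alamethicin. T-5224 in DMSO (2% v/v final). Preincubated 5 min at 37°C, started with 2 mM UDPGA, run 60 min at 37°C and stopped with acetonitrile. Glucuronides resolved by C18 HPLC with UV at 290 nm. Linearity was checked at 0.05–0.2 mg/mL protein and 10–60 min.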

[2] = biological target: T2, UDP-glucuronosyltransferase 1A3 (Homo sapiens, UniProt P35503); test: Drug level assessed as human UGT1A3-mediated compound formation from 5 to 50 uM T-5224 after 60 mins in presence of UDP-glucuronic acid by HPLC method; format: ADME; conditions: recombinant enzyme, 1 h; outline: as §1
T2 sequence (P35503 whole entry): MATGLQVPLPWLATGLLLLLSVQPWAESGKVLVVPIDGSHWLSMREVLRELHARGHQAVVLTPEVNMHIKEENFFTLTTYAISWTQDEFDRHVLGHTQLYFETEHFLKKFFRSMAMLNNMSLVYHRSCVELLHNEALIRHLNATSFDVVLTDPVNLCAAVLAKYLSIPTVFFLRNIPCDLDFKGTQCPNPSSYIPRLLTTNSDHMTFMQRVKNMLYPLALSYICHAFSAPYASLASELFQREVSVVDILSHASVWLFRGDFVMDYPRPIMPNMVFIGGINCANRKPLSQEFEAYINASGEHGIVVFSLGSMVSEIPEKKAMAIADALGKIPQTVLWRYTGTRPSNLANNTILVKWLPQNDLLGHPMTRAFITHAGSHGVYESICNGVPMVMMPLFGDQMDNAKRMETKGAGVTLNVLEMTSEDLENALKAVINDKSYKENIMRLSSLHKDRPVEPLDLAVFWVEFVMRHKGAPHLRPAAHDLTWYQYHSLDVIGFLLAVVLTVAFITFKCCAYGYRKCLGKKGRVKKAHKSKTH

[3] = biological target: T1, UDP-glucuronosyltransferase 1A1; test: Drug level assessed as human UGT1A1-mediated compound formation from 5 to 50 uM T-5224 after 10 to 60 mins in presence of UDP-glucuronic acid by HPLC method; format: ADME; conditions: recombinant enzyme; outline: as §1
[4] = biological target: T2, UDP-glucuronosyltransferase 1A3; test: Drug level assessed as human UGT1A3-mediated compound formation from 5 to 50 uM T-5224 after 10 to 60 mins in presence of UDP-glucuronic acid by HPLC method; format: ADME; conditions: recombinant enzyme; outline: as §1
[5] = biological target: T1, UDP-glucuronosyltransferase 1A1; test: Drug level assessed as human UGT1A1-mediated compound formation from 5 to 50 uM T-5224 after 60 mins in presence of UDP-glucuronic acid using 0.05 to 0.2 mg/ml by HPLC method; format: ADME; conditions: recombinant enzyme, 1 h; outline: as §1
[6] = biological target: T2, UDP-glucuronosyltransferase 1A3; test: Drug level assessed as human UGT1A3-mediated compound formation from 5 to 50 uM T-5224 after 60 mins in presence of UDP-glucuronic acid using 0.05 to 0.2 mg/ml by HPLC method; format: ADME; conditions: recombinant enzyme, 1 h; outline: as §1
Liver microsome [7] = test: Drug level in pooled human liver microsomes treated with T-5224 assessed as compound formation in presence of UDPGA by LC-MS/MS method; format: ADME
Liver microsome [8] = test: Drug level in pooled human liver microsomes treated with 10 uM T-5224 assessed as compound formation after 10 mins by HPLC method; format: ADME
Outline: (§2)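 Pooled human liver microsomes at 0.5 mg protein/mL, or pooled intestinal microsomes at 0.25 mg/mL, in 50 mM Tris-HCl pH 7.5, 8 mM MgCl2, alamethicin, with 2 mM UDPGA. T-5224 at 10 μM, 10 min at 37°C after 5 min preincubation; stopped with acetonitrile. HPLC with UV at 290 nm. Linearity was tested over 0.1–1.0 mg/mL protein and 5–30 min.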

[9] = Drug level in pooled human intestinal microsomes treated with 10 uM T-5224 assessed as compound formation after 10 mins by HPLC method; format: ADME, Intestine, Microsome; outline: as §2
Liver microsome [10] = test: Drug level in pooled human liver microsomes treated with 10 uM T-5224 assessed as compound formation after 5 to 30 mins by HPLC method; format: ADME; outline: as §2
[11] = Drug level in pooled human intestinal microsomes treated with 10 uM T-5224 assessed as compound formation after 5 to 30 mins by HPLC method; format: ADME, Intestine, Microsome; outline: as §2
Liver microsome [12] = test: Drug level in pooled human liver microsomes treated with 10 uM T-5224 assessed as compound formation after 10 mins using 0.1 to 1.0 mg/ml microsomal protein content by HPLC method; format: ADME; outline: as §2
[13] = Drug level in pooled human intestinal microsomes treated with 10 uM T-5224 assessed as compound formation after 10 mins using 0.1 to 1.0 mg/ml microsomal protein content by HPLC method; format: ADME, Intestine, Microsome; outline: as §2
[14] = substrate: O=C(O)CCc1cc(C(=O)c2ccc(OC3CCCC3)cc2O)ccc1OCc1ccc2c(O)noc2c1; test: Drug metabolism assessed as Kcat to Km ratio for human UGT1A1-mediated T-5224 hydroxyl O-glucuronide formation per mg protein after 10 to 60 mins in presence of UDP-glucuronic acid by HPLC method; format: ADME
Outline: (§3)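 Recombinant human UGT1A1 from baculovirus-infected insect cells, 0.1 mg protein/mL, in 50 mM Tris-HCl pH 7.5 with 8 mM MgCl2 and alamethicin. T-5224 at 10–50 μM (2% DMSO final). After 5 min preincubation at 37°C, 2 mM UDPGA starts the reaction; 60 min at 37°C, stopped with acetonitrile. Glucuronides quantified by HPLC-UV at 290 nm, triplicate points. Substrate-inhibition fit gives Vmax, Km and Ksi. kcat = Vmax/E0, with UGT content taken from immunoblot.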

[15] = substrate: O=C(O)CCc1cc(C(=O)c2ccc(OC3CCCC3)cc2O)ccc1OCc1ccc2c(O)noc2c1; test: Drug metabolism assessed as human UGT1A1-mediated T-5224 acyl O-glucuronide formation after 10 to 60 mins in presence of UDP-glucuronic acid by HPLC method; format: ADME; outline: as §3
[16] = substrate: O=C(O)CCc1cc(C(=O)c2ccc(OC3CCCC3)cc2O)ccc1OCc1ccc2c(O)noc2c1; test: Drug metabolism assessed as Kcat to Km ratio for human UGT1A1-mediated T-5224 acyl O-glucuronide formation per mg protein after 10 to 60 mins in presence of UDP-glucuronic acid by HPLC method; format: ADME; outline: as §3
[17] = substrate: O=C(O)CCc1cc(C(=O)c2ccc(OC3CCCC3)cc2O)ccc1OCc1ccc2c(O)noc2c1; test: Drug metabolism assessed as human UGT1A1-mediated T-5224 hydroxyl O-glucuronide formation after 10 to 60 mins in presence of UDP-glucuronic acid by HPLC method; format: ADME; outline: as §3
[18] = substrate: O=C(O)CCc1cc(C(=O)c2ccc(OC3CCCC3)cc2O)ccc1OCc1ccc2c(O)noc2c1; test: Drug metabolism assessed as human UGT1A3-mediated T-5224 hydroxyl O-glucuronide formation after 10 to 60 mins in presence of UDP-glucuronic acid by HPLC method; format: ADME
Outline: (§4)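 Kinetics used recombinant UGT1A1, 1A3 or 1A8 (0.1 mg protein/mL) with T-5224 at 1–50 μM, 2 mM UDPGA and 60 min at 37°C, in triplicate. G2/G3 were measured by HPLC at 290 nm and fitted to a substrate-inhibition model (Vmax, Km, Ksi). UGT content was quantified by immunoblot, and kcat = Vmax/E0 was derived from it.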

[19] = substrate: O=C(O)CCc1cc(C(=O)c2ccc(OC3CCCC3)cc2O)ccc1OCc1ccc2c(O)noc2c1; test: Drug metabolism assessed as Kcat to Km ratio for human UGT1A3-mediated T-5224 hydroxyl O-glucuronide formation per mg protein after 10 to 60 mins in presence of UDP-glucuronic acid by HPLC method; format: ADME; outline: as §4
[20] = substrate: O=C(O)CCc1cc(C(=O)c2ccc(OC3CCCC3)cc2O)ccc1OCc1ccc2c(O)noc2c1; test: Drug metabolism assessed as human UGT1A3-mediated T-5224 acyl O-glucuronide formation after 10 to 60 mins in presence of UDP-glucuronic acid by HPLC method; format: ADME; outline: as §4
[21] = substrate: O=C(O)CCc1cc(C(=O)c2ccc(OC3CCCC3)cc2O)ccc1OCc1ccc2c(O)noc2c1; test: Drug metabolism assessed as Kcat to Km ratio for human UGT1A3-mediated T-5224 acyl O-glucuronide formation per mg protein after 10 to 60 mins in presence of UDP-glucuronic acid by HPLC method; format: ADME; outline: as §4
[22] = substrate: O=C(O)CCc1cc(C(=O)c2ccc(OC3CCCC3)cc2O)ccc1OCc1ccc2c(O)noc2c1; test: Drug metabolism assessed as human UGT1A8-mediated T-5224 hydroxyl O-glucuronide formation after 10 to 60 mins in presence of UDP-glucuronic acid by HPLC method; format: ADME; outline: as §4

Drug metabolism [1]: metabolite_detected | Drug metabolism [2]: metabolite_detected | Drug metabolism [3]: Dose-dependent effect | Drug metabolism [4]: Dose-dependent effect | Drug metabolism [5]: Dose-dependent effect | Drug metabolism [6]: Dose-dependent effect | Drug metabolism (Liver microsome [7]): metabolite_detected | Drug metabolism (Liver microsome [8]): metabolite_detected | Drug metabolism [9]: metabolite_detected | Drug metabolism (Liver microsome [10]): Dose-dependent effect | Drug metabolism [11]: Dose-dependent effect | Drug metabolism (Liver microsome [12]): Dose-dependent effect | Drug metabolism [13]: Dose-dependent effect
Molecule: O=C(CCc1cc(C(=O)c2ccc(OC3CCCC3)cc2O)ccc1OCc1ccc2c(O)noc2c1)O[C@@H]1O[C@H](C(=O)O)[C@@H](O)[C@H](O)[C@H]1O

B1: UDP-glucuronosyltransferase 1A1 (Homo sapiens) (protein)
chain: T1 sequence (P22309 whole entry)
kcat/Km [14]: 284 M⁻¹ s⁻¹ | Km [15]: 7.91 µM | kcat [15]: 0.0072 s⁻¹ | kcat/Km [16]: 903 M⁻¹ s⁻¹ | Km [17]: 5.56 µM | kcat [17]: 0.00158 s⁻¹

B2: UDP-glucuronosyltransferase 1A3 (Homo sapiens) (protein)
chain: T2 sequence (P35503 whole entry)
Km [18]: 17.9 µM | kcat [18]: 0.0138 s⁻¹ | kcat/Km [19]: 774 M⁻¹ s⁻¹ | Km [20]: 7.21 µM | kcat [20]: 0.00182 s⁻¹ | kcat/Km [21]: 252 M⁻¹ s⁻¹

B3: UDP-glucuronosyltransferase 1A8 (Homo sapiens) (protein)
chain: MARTGWTSPIPLCVSLLLTCGFAEAGKLLVVPMDGSHWFTMQSVVEKLILRGHEVVVVMPEVSWQLGKSLNCTVKTYSTSYTLEDLDREFMDFADAQWKAQVRSLFSLFLSSSNGFFNLFFSHCRSLFNDRKLVEYLKESSFDAVFLDPFDACGLIVAKYFSLPSVVFARGIACHYLEEGAQCPAPLSYVPRILLGFSDAMTFKERVRNHIMHLEEHLFCQYFSKNALEIASEILQTPVTAYDLYSHTSIWLLRTDFVLDYPKPVMPNMIFIGGINCHQGKPLPMEFEAYINASGEHGIVVFSLGSMVSEIPEKKAMAIADALGKIPQTVLWRYTGTRPSNLANNTILVKWLPQNDLLGHPMTRAFITHAGSHGVYESICNGVPMVMMPLFGDQMDNAKRMETKGAGVTLNVLEMTSEDLENALKAVINDKSYKENIMRLSSLHKDRPVEPLDLAVFWVEFVMRHKGAPHLRPAAHDLTWYQYHSLDVIGFLLAVVLTVAFITFKCCAYGYRKCLGKKGRVKKAHKSKTH
Km [22]: 6.05 µM | Vmax [22]: 0.000206 µmol/min | kcat [22]: 0.00184 s⁻¹ | kcat/Km [22]: 303 M⁻¹ s⁻¹
